Publication PMC4836388 (ACS chemical biology, 2015)
“Also recorded” adds a separate entry of the source.

B1: cyanovirin-N: lectin that binds high-mannose glycans in the gp120 outer domain (protein, UniProt P81180 1-101, looked up)
Cyanovirin-N: LGKFSQTCYNSAIQGSVLTSTCERTNGGYNTSSIDLNSVIENVDGSLKWQPSNFIETCRNTQLAGSSELAAECKTRAQQFVSTKINLDDHIANIDGTLKYE

Legend:
[1] = system: HIV-1BaL pseudovirus; assay: single-round pseudoviral infection luciferase reporter assay; assay type: cell-based; conditions: for inhibition of pseudotyped HIV-1BaL infection by sulfhydryl reagent: reagent not removed
[2] = system: pseudotyped HIV-1BaL virus; assay: virolysis assay; conditions: HIV-1BaL pseudotyped virions
[3] = system: HIV-1BaL virions; assay: sulfhydryl reagent treat/wash viral infection assay; assay type: cell-based; conditions: HOS cells
[4] = system: HIV-1BaL pseudovirus; assay: 2G12 mechanism of action infection assay; assay type: cell-based; conditions: ligand added after virus bound to cells at 4 °C
Procedure, shortened: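 HIV-1BaL.01 Env pseudovirus (pNL4-3.Luc+ R− E− backbone, made in HEK-293T, iodixanol-gradient purified) bound to prechilled HOS.T4.R5 cells (preseeded 24 h, 8000/well) 4 h at 4 °C. Cells washed twice cold, then exposed to serially diluted test antibody for 30 min steps at 4 °C and 23 °C, then 24 h at 37 °C. Medium wash; lysis at 48 h; luciferase (1 mM D-luciferin). Enfuvirtide control wells; triplicate; infection relative to virus without inhibitor.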

[5] = system: pseudotyped HIV-1BaL virions; assay: protein inhibition of virolysis; conditions: with 10 μM 1, 14 μM 2 or 50 μM 8 (EC80)

Molecule	inhibition of pseudotyped HIV-1BaL infection by sulfhydryl reagent [1]	virus infectivity after reagent treatment and removal [3]	further results
CC[C@H](C)[C@H](NC(=O)[C@@H](N)CCCNC(=N)N)C(=O)N[C@@H](CC(N)=O)C(=O)N[C@@H](CC(N)=O)C(=O)N[C@H](C(=O)N1C[C@@H](n2cc([C]34[CH]5[CH]6[CH]7[CH]3[Fe]6754389%10[CH]4[CH]3[CH]8[CH]9[CH]4%10)nn2)C[C@H]1C(=O)N[C@@H](Cc1c[nH]c2ccccc12)C(=O)N[C@@H](CO)C(=O)N[C@@H](CCC(=O)O)C(=O)N[C@@H](C)C(=O)N[C@@H](CCSC)C(=O)N[C@@H](CCSC)C(=O)NCCC(=O)N[C@@H](CCC(N)=O)C(=O)NCCC(=O)N[C@@H](CSC1CC(=O)N(CCC(=O)NCCCOCCOCCOCCCNC(=O)CCN2C(=O)CC(SC[C@H](NC(=O)CCNC(=O)[C@H](CCC(N)=O)NC(=O)CCNC(=O)[C@H](CCSC)NC(=O)[C@H](CCSC)NC(=O)[C@H](C)NC(=O)[C@H](CCC(=O)O)NC(=O)[C@H](CO)NC(=O)[C@H](Cc3c[nH]c4ccccc34)NC(=O)[C@@H]3C[C@H](n4cc([C]56[CH]7[CH]8[CH]9[CH]5[Fe]89765%10%11%12[CH]6[CH]5[CH]%10[CH]%11[CH]6%12)nn4)CN3C(=O)[C@@H](NC(=O)[C@H](CC(N)=O)NC(=O)[C@H](CC(N)=O)NC(=O)[C@@H](NC(=O)[C@@H](N)CCCNC(=N)N)[C@@H](C)CC)[C@@H](C)CC)C(N)=O)C2=O)C1=O)C(N)=O)[C@@H](C)CC (stereo partly drawn) [1a]			inhibition of HIV-1 infection (in words) ([1]; HIV-1BaL pseudotyped virions): powerful inhibitor of HIV-1 infection, comparable to 1; p24 release (in words) [2]: did not induce p24 release
NC(=O)CI [IAAm, iodoacetamide]	inhibit		
O[C@@H](CS)[C@@H](O)CS (racemic) [DTT, dithiothreitol]	inhibit	did not cause significant dose-dependent reduction	
enfuvirtide [T20]			infection with six-helix bundle formation delayed by low temperature [4]: blocked infection
O=C(O)CCP(CCC(=O)O)CCC(=O)O [TCEP, tris(2-carboxyethyl)phosphine]	inhibit	did not cause significant dose-dependent reduction	
B1			inhibition of PTT-induced p24 release by protein ligand [5]: did not inhibit p24 release; also recorded: no inhibition of p24 release
